PLK1 inh – PLK1 (human) kinase inhibition; P53350; inhibition, % at 10 µM; AID 619; 97,000 compounds, 0.53% hits; recombinant PLK1 kinase, TR-FRET peptide phosphorylation;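 active means inhibition of 50% or more in the single-concentration screen; inactive means inhibition below 50%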
PTPN22 act – increases human PTPN22 phosphatase activity; 96,000 compounds, 0.11% hits; recombinant LYP, DiFMUP fluorescence; 0 = plate median, 100 = signal doubled; activation, % at 2 µM; AID 697; Q9Y2R2;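 active means activation at 2 µM above a set limit, the mean plus 5 SD, cut at about 37% in these data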
Plk1 PBD FP – blocks phosphopeptide binding to human Plk1 polo box domain; Plk1 PBD phosphopeptide binding, fluorescence polarization; inhibition, %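 (tested at about 20 µM)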; 97,000 compounds, 0.13% hits; AID 693; in the data active means inhibition above about 34%, passing the limit was not always enough
HIV Rev-RRE inh – disrupts HIV-1 Rev binding to RRE RNA. P05866. Rev peptide-RRE RNA binding, FRET. inhibition, % at 8 µM. 97,000 compounds, 0.79% hits. AID 704;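 active means inhibition above the screen-wide mean plus 3 SD, cut at about 35% in these data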
Target sequence (P05866 whole entry, looked up): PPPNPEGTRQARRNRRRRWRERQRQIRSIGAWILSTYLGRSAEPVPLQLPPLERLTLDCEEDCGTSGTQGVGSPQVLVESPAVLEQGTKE
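Test system – labelled RRE RNA duplex and labelled Rev peptide · Signal – fluorescein-to-Cy5 FRET, 480 nm excitation · Evaluation – % inhibition of FRET ratio versus controls · Benchmarks – DMSO low control, neomycin B high control · Incubation – 5 min RNA-compound premix plus 15 min binding step, 25 °C · Medium – HEPES pH 7.5 salt buffer with EDTA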
LYP inh 2 – blocks human PTPN22 phosphatase activity; inhibition, % at 2 µM; AID 640; recombinant LYP catalytic domain, DiFMUP fluorescence; Q9Y2R2; 96,000 compounds, 0.21% hits;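 active means inhibition at 2 µM at or above a set limit, the screen mean plus 3 SD, cut at about 24% in these data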
EphB4 ephrin blk – antagonists of human EphB4-ephrin-B2 interaction; P54760; EphB4 LBD / TNYL-RAW-Alexa532 peptide, fluorescence polarization; inhibition, % at 7 µM; 97,000 compounds, 0.15% hits;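 active means inhibition above the screen-wide mean inhibition plus 3 SD, cut at about 15% in these data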
Each line names hits and unclear results; the compound was inactive in the other large screens; [ ] = remark or other dose. Sampled rows, rich in hits. Any-hit rate of the full collection: about 2%.

COc1ccc(NC(=O)Nc2nccs2)cc1	none
CCOC(=O)C1CCCN(c2c(Nc3cccc(C)c3)c(=O)c2=O)C1 (stereo not given)	PLK1 inh 61 (no result: PTPN22 act, LYP inh 2)
COCCNC(=O)Cn1nc(-c2ccccc2OC)ccc1=O	none
CCOC(=O)C1CCCN(C(=O)CNS(=O)(=O)c2ccc(Br)s2)C1 (stereo not given)	none
CCCc1cc(=O)[nH]c(-n2[nH]c3c(c2=O)CCCC3)n1	HIV Rev-RRE inh 69
O=C(O)c1cc2nc(-c3ccc(F)cc3)cc(C(F)(F)F)n2n1	none
COC(=O)CSc1nc2ccc(C)cc2[nH]1	none
CCOC(=O)C(C(C)=O)C(c1ccc(OCCC(C)C)cc1)C(C(C)=O)C(=O)OCC (stereo not given)	none
C=CCN1C=CC(=C/C=C(/C#N)C(=O)OCC)C=C1	HIV Rev-RRE inh 138[fluorescence artefact?]
COc1cccc(Oc2cncnc2-c2ccc(OC)cc2O)c1	none
CCOC(NC(=O)c1ccccc1)C(NC(=O)c1ccccc1)OCC (stereo not given)	none
O=C(CSc1nnc(Cc2cccs2)n1-c1ccccc1)Nc1ccc2c(c1)OCCO2	none
O=c1c(/C=C(\O)c2ccc(F)cc2)nc2ccccc2n1-c1ccccc1	HIV Rev-RRE inh 127[fluorescence artefact?]
COC(=O)c1[nH]c2cc(OC)ccc2c1NC(=O)CCN1CCN(c2cccc(C)c2C)CC1	none
CCNc1nc2[nH]c(=O)c3c(c2s1)OC(N)=C(C#N)C3c1ccc(C)cc1 (stereo not given)	HIV Rev-RRE inh 86[fluorescence artefact?]
COCC(=O)Nc1nc2n(n1)C(c1ccccc1Cl)CC(c1ccc(OC)cc1)N2 (stereo not given)	none
COc1ccccc1Cc1noc(C(C)(C)NC(=O)c2ccccc2)n1	none
O=C(CC(C(=O)N1CCc2ccccc21)n1ccnc1)N1CCc2ccccc2C1 (stereo not given)	HIV Rev-RRE inh 60
CCOc1ccc(C(CCc2ccccc2)NC(=O)c2ccccc2F)cc1OCC (stereo not given)	EphB4 ephrin blk 18
CCCN1C(=O)/C(=C/c2ccc(N3CCCC3)c(C)c2)NC1=S	HIV Rev-RRE inh 139[fluorescence artefact?]
CCCCNC(=O)CS(=O)Cc1nc(-c2cccs2)oc1C (stereo not given)	PLK1 inh 59 (no result: PTPN22 act, LYP inh 2)
CS(=O)(=O)NCC(c1cccnc1)N1CCN(c2ccc(F)cc2)CC1 (stereo not given)	none
COc1ccc2nc(N3CCCC3)c(C#N)cc2c1	HIV Rev-RRE inh 47
CCOC(=O)C1=C(O)/C(=C/c2ccc(-c3ccccc3C(=O)O)o2)SC1=Nc1ccc(OC)cc1	HIV Rev-RRE inh 89[fluorescence artefact?]
COc1cccc(N/C(SC)=C(/C#N)C(N)=O)c1	none
CCOc1ccc2[nH]c(=O)c(CN(CCc3ccccc3)C(=O)N3CCCC3)cc2c1	none
CCn1c(SC(C)C)nnc1-c1c[nH]c2ccccc12	PLK1 inh 65 (no result: PTPN22 act, LYP inh 2)
CCOC(=O)C1=C(c2ccccc2)N=c2s/c(=C\c3cccc(O)c3)c(=O)n2C1c1cccs1 (stereo not given)	none
O=c1cc(Cl)[nH]c(=O)n1CCNc1ncc(C(F)(F)F)cc1Cl	HIV Rev-RRE inh 52
CC(C)C(CCNC(=O)CC(Cc1ccccc1)c1ccco1)c1ccco1 (stereo not given)	LYP inh 2 24
COc1cccc(-c2nc(CS(=O)(=O)CC(=O)NC3CCCc4ccccc43)c(C)o2)c1 (stereo not given)	none
COCCn1c(SCC(=O)Nc2nnc(C)s2)nnc1-c1c[nH]c2ccccc12	none
CCSc1nnc(-c2ccncc2)o1	none
Cc1ccc(C)c(S(=O)(=O)C(C#N)c2nc3ccccc3nc2N2CCCC2)c1 (stereo not given)	HIV Rev-RRE inh 64
COc1ccc(/C=N/Nc2ccc([N+](=O)[O-])cc2)cc1Cn1cc([N+](=O)[O-])cn1	HIV Rev-RRE inh 54
CCN(CC)CCCn1c(C)cc2c(c1=O)C(c1cccc(Cl)c1)C(C#N)=C(N)O2 (stereo not given)	Plk1 PBD FP 47
Cc1ccsc1C1C2=C(CCCC2=O)Nc2ncnn21 (stereo not given)	PLK1 inh 61
N#CC(c1nc2ccccc2nc1N1CCCC1)S(=O)(=O)c1cccs1 (stereo not given)	HIV Rev-RRE inh 42
Cc1oc(-c2ccccc2F)nc1CS(=O)CC(=O)NCc1cccs1 (stereo not given)	PLK1 inh 62 (no result: PTPN22 act, LYP inh 2)
N#C/C(=C\c1ccc(Sc2nc3ccccc3[nH]2)o1)c1ccccc1	none
c1ccc2c(c1)oc1c(Nc3ccc4c(c3)OCCO4)ncnc12	none
CCC1=NN(C(=O)C(=O)Nc2ccccc2OC)C(O)(C(F)(F)F)C1 (stereo not given)	none
Cc1oc(-c2ccc(Cl)cc2)nc1CN1CCC(C(=O)N2CCN(Cc3ccccc3)CC2)CC1	PLK1 inh 59 (no result: PTPN22 act, LYP inh 2)
CC(NC(=O)c1ccncc1)C(C)(C)C (stereo not given)	none
Cc1cccc(-c2cc3nc(C)cc(N4CC(C)CC(C)C4)n3n2)c1 (stereo not given)	none
COCc1cc(C)nc(Nc2ccccc2C)c1C#N	LYP inh 2 26
OC1=C(O)c2nc3ccccc3nc21	none
CC(=Nc1ccc(C)cc1)c1sc2ccccc2c1O	HIV Rev-RRE inh 44
CC(Oc1ccccc1)C(=O)Nc1ccc(C(N)=O)cc1 (stereo not given)	none
CCN1CCN(CCNC(=O)C2CCN(Cc3nc(-c4ccc(Cl)cc4)oc3C)CC2)CC1	PLK1 inh 65 (no result: PTPN22 act, LYP inh 2)
O=C(CN(Cc1cccs1)C(=O)CSc1nnc(COc2ccccc2)o1)NC1CCCC1	EphB4 ephrin blk 20
Cn1c(SCC(=O)Nc2nc3ccccc3s2)nnc1-c1ccccc1	none
COc1ccc(S(=O)(=O)N2CC3CCCN3c3ccc(C(F)(F)F)cc32)cc1 (stereo not given)	none
CCOC(=O)C(O)(C1C(=O)CC(C)(C)CC1=O)C(F)(F)F (stereo not given)	none
COC(=O)c1ccccc1NC(=O)N1CCN(C/C=C/c2ccccc2)CC1	none
CC(=O)c1ccc(OCC(O)CN2CCOCC2)cc1 (stereo not given)	PLK1 inh 65 (no result: PTPN22 act, LYP inh 2)
O=C(CCCCCN1C(=O)C2C3C=CC(C3)C2C1=O)Nc1nccs1 (stereo not given)	PLK1 inh 62 (no result: PTPN22 act, LYP inh 2)
COC(=O)c1sccc1-n1cccc1C(=O)N1CCOCC1	LYP inh 2 60
CCCSc1nnc(N2C(=O)CC(c3ccsc3)C3=C2CCCC3=O)s1 (stereo not given)	none
Cc1cc(C)c(S(=O)(=O)c2ccccc2)c(Cl)n1	PLK1 inh 64

Source: PubChem BioAssay (several laboratories)
